The source made the active and inactive calls. The rule behind the calls is not given here.
Key:
[1] = Cytotoxicity against african green monkey Vero cells after 24 hrs by MTT assay; format: cell-based; details: chlorocebus sabaeus
[2] = Half life in simulated gastric fluid after 1 hr by reverse phase HPLC; format: physicochemical
In short: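 Prodrug stock of 2 mg/200 μL DMSO, diluted 1:20 in USP simulated gastric fluid and held at 37 °C for 1 h. Timed aliquots were quenched with methanol, brought to pH 6.0 with NH4OAc/NaOH, centrifuged and concentrated. Read by reversed-phase C18 HPLC using a 30 min gradient from 0.1 M NH4OAc to 80:20 CH3CN:NH4OAc at 1 mL/min.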

[3] = Cytotoxicity against MDBK cells after 24 hrs by MTT assay; format: cell-based, Bos taurus; details: cattle
[4] = Half life in simulated intestinal fluid after 1 hr by reverse phase HPLC; format: physicochemical
In short: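 Prodrug stock (2 mg per 200 μL DMSO) diluted 1:20 into simulated intestinal fluid and held at 37 °C for 1 h. Aliquots at selected times were quenched with methanol, brought to pH 6.0 with NH4OAc/NaOH, centrifuged, concentrated and redissolved in 0.1 M NH4OAc. Analysed by reversed-phase C18 HPLC with photodiode-array detection, 0.1 M NH4OAc to 80:20 CH3CN:NH4OAc gradient over 30 min.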

[5] = Cytotoxicity against human HFF cells after 24 hrs by MTT assay; format: cell-based
Hepatitis B virus [6] = experiment: Antiviral activity against HBV infected in mouse assessed as liver HBV DNA level at 300-400 mg/kg, po QD for 14 days by Southern blotting; format: functional, organism-based
In short: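 HBV transgenic mice, pre-biopsied for liver HBV DNA and block-randomized (8/group). Dosed 300 to 400 mg/kg by oral gavage once daily for 14 days in 0.05 M citric acid pH 2.4 (0.1 mL per 20 g). Liver Southern blot with a 32P HBV genomic probe, hybridized overnight at 60°C and read by phosphorimaging. Viral DNA was ratioed to the transgene band (1.3 copies/cell). ADV was the positive control.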

Hepatitis B virus [7] = experiment: Antiviral activity against 3TC-resistant HBV with polymerase LMMV mutation infected in HepG2.2.15 cells assessed as nucleic acid and protein levels dosed daily for 9 days and measured 24 hrs after last treatment by Southern blot hybridization; format: functional, organism-based, HepG2 2.2.15; details: for EC50: Hepatitis B virus, HepG2 2.2.15
Hepatitis B virus [8] = experiment: Antiviral activity against 3TC-resistant HBV with polymerase L180M mutation infected in HepG2.2.15 cells assessed as nucleic acid and protein levels dosed daily for 9 days and measured 24 hrs after last treatment by Southern blot hybridization; format: functional, organism-based, HepG2 2.2.15; details: for EC50: Hepatitis B virus, HepG2 2.2.15
Mus musculus = experiment: Toxicity against HBV infected mouse at 300-400 mg/kg, po QD for 14 days; format: organism-based; details: in vivo, 336 h
Hepatitis B virus [9] = experiment: Antiviral activity against 3TC-resistant HBV with polymerase M204I mutation infected in HepG2.2.15 cells assessed as nucleic acid and protein levels dosed daily for 9 days and measured 24 hrs after last treatment by Southern blot hybridization; format: functional, organism-based, HepG2 2.2.15; details: for EC50: Hepatitis B virus, HepG2 2.2.15
Hepatitis B virus [10] = experiment: Antiviral activity against ADV-resistant HBV N236T mutation infected in HepG2.2.15 cells assessed as nucleic acid and protein levels dosed daily for 9 days and measured 24 hrs after last treatment by Southern blot hybridization; format: functional, organism-based, HepG2 2.2.15; details: for EC50: Hepatitis B virus, HepG2 2.2.15
Hepatitis B virus [11] = experiment: Antiviral activity against 3TC-resistant HBV with polymerase M204V mutation infected in HepG2.2.15 cells assessed as nucleic acid and protein levels dosed daily for 9 days and measured 24 hrs after last treatment by Southern blot hybridization; format: functional, organism-based, HepG2 2.2.15; details: for EC50: Hepatitis B virus, HepG2 2.2.15
Hepatitis B virus [12] = experiment: Antiviral activity against HBV infected in mouse assessed as reduction in liver HBV DNA level dosed po QD for 14 days by Southern blotting; format: functional, organism-based
In short: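 HBV transgenic mice, pre-biopsied for liver HBV DNA and block-randomized (8/group). Gavaged at 1, 5, 10 or 100 mg/kg once daily for 14 days in 0.05 M citric acid pH 2.4, against placebo and an ADV control. Liver taken after the last dose. HBV DNA by Southern blot with a 32P genomic probe and phosphorimaging, normalized to the transgene band (1.3 copies/cell).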

Hepatitis B virus [13] = experiment: Antiviral activity against wild type HBV infected in HepG2.2.15 cells assessed as nucleic acid and protein levels dosed daily for 9 days and measured 24 hrs after last treatment by Southern blot hybridization; format: functional, organism-based, HepG2 2.2.15; details: for EC50: Hepatitis B virus, HepG2 2.2.15

Compound | CC50 at 24 h [1] [µM] | half-life [2] [h] | CC50 at 24 h [3] [µM] | half-life [4] [h] | CC50 at 24 h [5] [µM] | Activity (Hepatitis B virus [6]) | EC90 (Hepatitis B virus [7]) [µM] | EC50 (Hepatitis B virus [7]) [µM] | EC90 (Hepatitis B virus [8]) [µM] | EC50 (Hepatitis B virus [8]) [µM] | Activity (Mus musculus) | EC90 (Hepatitis B virus [9]) [µM] | EC50 (Hepatitis B virus [9]) [µM] | EC90 (Hepatitis B virus [10]) [µM] | EC50 (Hepatitis B virus [10]) [µM] | EC90 (Hepatitis B virus [11]) [µM] | EC50 (Hepatitis B virus [11]) [µM] | Activity (Hepatitis B virus [12]) | EC90 (Hepatitis B virus [13]) [µM] | EC50 (Hepatitis B virus [13]) [µM]
CO[C@@H]1[C@H](OP(=O)(S)OC[C@H]2O[C@@H](n3cnc4c(N)ncnc43)C[C@@H]2O)[C@@H](CO)O[C@H]1n1ccc(=O)[nH]c1=O (stereo partly drawn) [INARIGIVIR] | > 1000 | < 0.25 | > 1000 | 1 | > 1000 |  |  |  |  |  |  |  |  |  |  |  |  |  |  | 
CO[C@@H]1[C@H](OP(=O)(OC[C@H]2O[C@@H](n3cnc4c(N)ncnc43)C[C@@H]2O)SCOC(=O)C(C)(C)C)[C@@H](CO)O[C@H]1n1ccc(=O)[nH]c1=O (stereo partly drawn) | > 1000 | > 1 | > 1000 |  | > 1000 | Active |  |  |  |  |  |  |  |  |  |  |  |  |  | 
CO[C@@H]1[C@H](OP(=O)(OC[C@H]2O[C@@H](n3cnc4c(N)ncnc43)C[C@@H]2O)SCOC(=O)OC(C)C)[C@@H](CO)O[C@H]1n1ccc(=O)[nH]c1=O (stereo partly drawn) [INARIGIVIR SOPROXIL] | > 1000 | > 1 | > 1000 |  | > 1000 | Active | 9.3 | 3.1 | 8.6 | 2.1 | Non-toxic | 9.2 | 3 | 8.7 | 2.8 | 8.3 | 2.4 | Dose-dependent effect | 8.5 | 2.5
Nc1ccn([C@@H]2CS[C@H](CO)O2)c(=O)n1 [LAMIVUDINE] |  |  |  |  |  |  | >100 | > 100 | 20 | 5.3 |  | >100 | > 100 | 0.8 | 0.2 | >100 | > 100 |  | 0.7 | 0.2
CC(C)(C)C(=O)OCOP(=O)(COCCn1cnc2c(N)ncnc21)OCOC(=O)C(C)(C)C [ADEFOVIR DIPIVOXIL] |  |  |  |  |  |  | 8.3 | 2.2 | 8.2 | 2.1 |  | 8 | 2 | 29 | 7.5 | 7.2 | 1.8 |  | 7 | 1.5
